From PubChem BioAssay
Arr AP2 block: inhibitors of human beta-arrestin and AP2 interaction. FITC-arrestin peptide / GST-AP2 beads, flow cytometry; AP2 beta2 appendage carries R879A mutation. inhibition, % at 10 µM. hit rate 0.31% among 340,000. AID 504490;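 active = inhibition above a set limit, near 3 SD of compounds lacking own fluorescence, cut at about 54% in these data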;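 also: plate controls were DMSO wells for no effect and 5 µM unlabelled arrestin peptide for full effect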
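Material – GST-tagged AP2 beta2-adaptin appendage (R879A) on 4 µm glutathione beads · Probe or stimulus – fluorescein-tagged arrestin peptide at 50 nM final · Timing – 12 min plus 1 h, RT · Detection – bead flow cytometry, FITC channel · Read-out basis – inhibition as reduced fluorescein signal on beads, percent · Medium – PBS plus Tween 20 (0.05%) and BSA (0.1%)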
sPLA2-III inh: Blocks human group III sPLA2 activity | QFRET BODIPY PC-A2 liposome hydrolysis, fluorescence | inhibition, % at 12.2 µM | hit rate 0.56% among 370,000 | AID 743126;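 active = inhibition above mean plus 3 SD of compounds lying within the high and low control bounds, cut at about 19% in these data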;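 also: 0% = median of test compound wells and 100% = no enzyme DMSO wells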
PLCb3 inh: blocks human PLC-beta3 enzyme activity; Q01970; Purified PLC-beta3, fluorogenic substrate, fluorescence; inhibition, % at 12.2 µM; hit rate 0.18% among 370,000; AID 720704; in the data active = inhibition above about 11%;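 also: 0% = median of compound wells on plate and 100% = full blocker control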
PLCg1 inh: PLC-gamma1 (human) inhibition, primary screen; hit rate 0.84% among 370,000; purified PLC-gamma1, fluorogenic substrate, fluorescence; inhibition, % at 12.2 µM; AID 720700; in the data active = inhibition above about 9.5%
procasp7 counter: activates human procaspase-7, counter-screen for procaspase-3 activators; P55210; recombinant procaspase-7, Ac-DEVD-pNA absorbance 405 nm; D23A/D198A/D206A triple mutant, cannot self-cleave; scale: DMSO 0, 5 µM enzyme 100; activation, % at 8.5 µM; hit rate 0.093% among 330,000; AID 463210;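 active = percent activation above the screen-wide mean plus 3 SD, cut at about 25% in these data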
Target sequence (P55210 whole entry D23A/D198A/D206A): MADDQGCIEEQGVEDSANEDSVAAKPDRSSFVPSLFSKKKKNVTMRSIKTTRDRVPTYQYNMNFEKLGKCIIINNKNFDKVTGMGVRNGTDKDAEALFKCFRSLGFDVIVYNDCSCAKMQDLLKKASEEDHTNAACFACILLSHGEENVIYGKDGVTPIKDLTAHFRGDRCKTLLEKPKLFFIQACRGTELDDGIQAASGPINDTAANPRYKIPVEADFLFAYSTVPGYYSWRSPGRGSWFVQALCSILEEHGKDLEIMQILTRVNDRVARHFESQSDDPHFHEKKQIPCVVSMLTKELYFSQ
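buffer or medium = Zinc-free HEPES/NaCl buffer, pH 7.4 | material = Procaspase-7 triple mutant (PC-7 D3A) | input = 2 µM procaspase-7 mutant as dispensed | signal = Epi-absorbance of released pNA at 405 nm, two timepoints | timing = 1 h preincubation, 2 h reaction | replicates = singlicate compound testing | evaluation = % activation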
procasp3 activ: procaspase-3 (human) activation; P42574; recombinant procaspase-3 D3A, Ac-DEVD-pNA absorbance 405 nm; activation, % at 8.5 µM; hit rate 0.11% among 330,000; AID 463141;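 active = activation above the mean of all tested compounds plus 3 SD, cut at about 21% in these data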;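 also: 0% = DMSO alone and 100% = DMSO wells spiked with extra 5 µM PC-3 D3A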
Target sequence (P42574 whole entry D9A/D28A/D175A): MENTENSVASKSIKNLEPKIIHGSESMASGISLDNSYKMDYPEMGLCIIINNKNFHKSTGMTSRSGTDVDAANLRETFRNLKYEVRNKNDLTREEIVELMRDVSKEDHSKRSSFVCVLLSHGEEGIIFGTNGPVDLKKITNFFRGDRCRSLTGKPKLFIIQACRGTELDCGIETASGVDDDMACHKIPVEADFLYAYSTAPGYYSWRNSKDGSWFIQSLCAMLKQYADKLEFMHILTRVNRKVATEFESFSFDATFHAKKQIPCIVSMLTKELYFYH
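Evaluation: percent activation relative to control range; Material: Procaspase-3 D3A mutant, all three cleavage aspartates alanine; Compound: single dose, 8.5 µM nominal compound, 0.8% DMSO; Replication: one well per compound; Signal: absorbance at 405 nm, 0 and 120 min; Schedule: 1 h preincubation plus 2 h reaction at 25 °C.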
Starred values were filed as active, the others as inactive; . = not tested or not shown. Compounds with a hit are over-represented: about 1.9% of the library has one in this group of screens.

SMILES	Arr AP2 block	sPLA2-III inh	PLCb3 inh	PLCg1 inh	procasp7 counter	procasp3 activ
CC(C)CC(=NNC(=O)c1ccncc1)c1cc(Cl)ccc1O	25	21*	-156	-113	.	.
O=C(COC(=O)CNC(=O)c1ccccc1F)NC12CC3CC(CC(C3)C1)C2	16	-10	-2	12*	14	12
O=C(c1ccccc1NS(=O)(=O)c1cccc([N+](=O)[O-])c1)N1CCOCC1	11	0	5	2	7	26*
O=C(/C=C/c1ccc(Cl)cc1)NC(=S)Nc1ccc(C(=O)O)cc1	-2	2	0	11*	-8	0
CCOc1ccc(C2CC=C(C(=O)O)CN2S(=O)(=O)c2ccc(C)cc2)cc1 (stereo not drawn)	.	-12	-1	-3	.	.
CC(C)CN(C(=O)CCNC(=O)c1ccc([N+](=O)[O-])cc1)C1CCS(=O)(=O)C1 (stereo not drawn)	2	8	11*	7	3	-1
COc1ccc(-c2cc(-c3ccccc3)nc(N3CCCC3)n2)cc1OC	-9	-2	-127	-76	27*	10
COC(=O)[C@]12C[C@H](CC(=O)NCCc3ccccc3OC)C(=O)N(Cc3ccccc3)C1=C[C@H](C(C)(C)C)O[C@@H]2C	.	-3	3	-2	.	.
COc1ccc(CNCCc2ccc(Cl)cc2)cc1OCc1ccccc1	10	.	.	.	-3	-3
CC(=O)c1cc(-c2ccc(Oc3ccccc3)cc2)c(=O)n2c1CCC2	.	-6	-28	-19	.	.
COc1ccc(CN=Cc2c(O)[nH]c3ccccc23)cc1	-15	13	5	10.0*	-7	-1
CNC(=O)C[C@H]1CC[C@H]2[C@@H](COc3ccc(NC(=O)Nc4ccccc4)cc3C(=O)N2C)O1	.	-10	2	4	.	.
Nc1c(C(=O)N2CCOCC2)cnn1Cc1ccccc1	.	7	1	0	.	.
CCCCCN(C(=O)CCC(=O)OCc1cccc(C)c1)c1c(N)n(CCCC)c(=O)[nH]c1=O	-16	11	6	7	2	10
COc1cc2c(cc1OC)C(c1cccs1)N(C(=O)c1cccnc1)CC2 (stereo not drawn)	-5	2	4	9.9*	1	8
S=C1NNC2(NN1)C1CC3CC(C1)CC2C3	9	18	4	6	-12	-14
CC(C)C[C@H]1CN([C@@H](Cc2ccc(O)cc2)CN2CCC[C@@H]2CN2C(=O)C(=O)NC[C@@H]2Cc2ccccc2)C(=O)C(=O)N1CC1CCCCC1	-1	-29	5	13*	.	.
Cn1cc(C(=O)c2ccc(Cl)cc2Cl)cc1C(=O)N/N=C(\N)COc1ccc(Cl)cc1Cl	2	16	-1	12*	7	0
O=C(c1ccccc1NS(=O)(=O)c1ccc(Br)cc1)N1CCOCC1	2	-4	0	-3	.	.
C1CSC2(N1)C1CC3CC(C1)CC2C3 (stereo not drawn)	3	11	12*	1	-21	-23
COc1ccc(-n2c(Cc3cccs3)nnc2SCC(=O)Nc2ccc(OCc3ccccc3)cc2)cc1	.	-20	-5	3	.	.
Cc1cc(SCC(=O)N/N=C/c2ccc(O)c(O)c2O)c(C)cc1Br	27	32*	-8	-6	-28	-26
O=C(CN1CC(=O)Oc2ccccc21)OCC(=O)c1ccccc1	1	3	5	3	-1	0
CC(C)CN1C(=O)C[C@]2(C(=O)N(C)c3ccc(NC(=O)C(C)(C)C)cc32)C1c1ccccc1 (stereo partly drawn)	.	4	-7	-7	.	.
COc1ccc(C(CNC(=O)c2ccc(C)c(S(=O)(=O)N3CCOCC3)c2)N2CCCC2)cc1 (stereo not drawn)	2	11	-15	10*	.	.
SMILES	Arr AP2 block	sPLA2-III inh	PLCb3 inh	PLCg1 inh	procasp7 counter	procasp3 activ
O=C(CN1CCN(c2ccc(F)cc2)CC1)Nc1ccccc1Br	-1	7	4	17*	-6	0
Cc1cc(Br)ccc1OCCCN1CCC(C(O)(c2ccccc2)c2ccccc2)CC1	.	-13	-3	1	.	.
OCc1nc2ccccc2n1CCCCOc1ccccc1	-11	-3	0	0	-8	-2
Cc1ccc(OCCCCN(C)Cc2ccccc2)c(Br)c1	11	6	4	0	10	3
COc1ccc(CCNC(=O)c2c[nH]c3ccccc3c2=O)cc1OC	5	-9	0	2	-5	0
COc1ccc(C(=O)CSc2nnc(-c3ccc(C(C)(C)C)cc3)n2C)cc1	.	-28	2	0	.	.
COC(=O)[C@]12C[C@H](CC(=O)N3CCSCC3)C(=O)N(Cc3cccc4ccccc34)C1=C[C@H](C(C)C)O[C@@H]2C1CC1	.	-4	4	1	.	.
COC(=O)c1ccc(Oc2nc(NC(C)C)nc(N(C)C)n2)cc1	0	6	15*	3	5	-8
O=C(CN1CC(=O)Oc2ccccc21)OCC(=O)c1cccc(Br)c1	58*	.	.	.	4	0
COC(=O)c1cnn(-c2ccc(Cl)cc2)c1/C=N/NC(=S)Nc1ccccc1	.	10	-3	2	.	.
CC(C)C[C@H](NC1(C(=O)NCCc2c[nH]c3ccccc23)CCOCC1)C(=O)NCCCc1ccccc1	.	-63	0	5	.	.
COc1ccc(OC)c(CN2CCN(C(=O)c3cccc4ccccc34)CC2)c1	9	-6	3	13*	11	3
CC1=NN(c2ccccc2)C(=O)/C1=C\c1ccc(Oc2ccc([N+](=O)[O-])cc2[N+](=O)[O-])cc1	0	8	4	20*	4	8
CC(=O)OCCn1c(=O)c2cc3c(=O)n(CCOC(C)=O)c(=O)c3cc2c1=O	-5	0	4	9.9*	4	9
Cc1cc(NC(c2ccc(Cl)cc2)c2ccc3cccnc3c2O)no1 (stereo not drawn)	-5	35*	-12	-20	-1	-2
O=C(NCC(c1ccccc1)c1ccccc1)[C@H](Cc1c[nH]c2ccccc12)NC1(C(=O)NC2CCCCC2)CCCC1	.	3	-2	3	.	.
COc1ccc(NC(=O)C2CCCN(S(=O)(=O)c3ccccc3)C2)c(OC)c1 (stereo not drawn)	-6	1	-2	12*	4	8
CC1(C)N=C(N)N=C(N)N1c1ccc(CCCCc2ccccc2)cc1	.	-3	4	11*	.	.
COc1cc(CNC(=O)CCCC(=O)c2ccccc2)cc(OC)c1OC	-4	6	-1	9.9*	-7	4
CC(C)C[C@@H](CN1CCC[C@@H]1CN1C(=O)C(=O)NC[C@@H]1Cc1ccccc1)N1C[C@H](Cc2ccccc2)N(CC2CCCCCC2)C(=O)C1=O	-14	3	13*	4	.	.
